Source: ChEMBL document CHEMBL4316637, “Highly Modified Lanostane Triterpenes from Fruiting Bodies of the Basidiomycete Tomophagus sp” (J Nat Prod, 2019)
In brackets after ≈: the same amount, converted by molar mass.

Columns and labels:
Vero = test: Cytotoxicity against African green monkey Vero cells by GFP based microplate assay; type: cell-based; details: Chlorocebus sabaeus
Method in brief: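 Vero cells (nonmalignant African green monkey kidney […]) tested with a green fluorescent protein microplate assay.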

Plasmodium falciparum = test: Antimalarial activity against Plasmodium falciparum K1 infected in human type A+ erythrocytes incubated for 24 hrs followed by [G-3H]-hypoxanthine incorporation and measured after 18 hrs by liquid scintillation counting method; type: functional, organism-based
Method in brief: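 P. falciparum K1 (multidrug-resistant strain), tested in duplicate with the microculture radioisotope technique; IC50 derived.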

[1] = tested on: Mycobacterium tuberculosis; test: Antitubercular activity against Mycobacterium tuberculosis H37Ra by GFP based microplate assay; type: functional
Method in brief: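 Whole-cell assay on M. tuberculosis H37Ra growth, read by green fluorescent protein signal in microplates; activity given as MIC in μg/mL.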

SMILES | IC50 (Vero) [µM] | IC50 (Plasmodium falciparum) [µM] | MIC [1] [µg/mL]
CC(=O)OC[C@]12CC[C@H](O)C(C)(C)[C@@H]1CCC1=C2CC[C@]2(C)[C@@H]([C@H](C)[C@@H]3CC=C(C)C(=O)O3)CC[C@@]12C | > 98 | > 20 | > 50
CC1=CC[C@@H]([C@@H](C)[C@H]2CC[C@@]3(C)C4=C(C=C5C=CC(=O)OC(C)(C)[C@@H]5CC4)CC[C@]23C)OC1=O | > 108 | 18 | > 50
CC(=O)[C@H]1C[C@@H](O)[C@@]2(C)C3=C(C=C4C=CC(=O)OC(C)(C)[C@@H]4CC3)[C@@H](O)C[C@]12C | > 125 | > 25 | > 50
CC(=O)OC(C)(C)[C@@H]1CC=C2C(=CC[C@]3(C)[C@@H]([C@H](C)[C@@H]4CC=C(C)C(=O)O4)CC[C@@]23C)[C@@]12CCC(=O)OC2 | 38 | 7.7 | 50 (≈ 95.3 µM)
C[C@H]1[C@@H](O)O[C@@H]2O[C@@]3(C)CC[C@H]4[C@H](C)CC[C@@H]1[C@@]24OO3 [ARTENIMOL] |  | 0.0028 | 
COC(=O)CC[C@]1(COC(C)=O)C2=C(CC[C@H]1C(C)(C)O)[C@]1(C)CC[C@H]([C@H](C)[C@@H]3CC=C(C)C(=O)O3)[C@@]1(C)CC2 | 11 | 15 | 12.5 (≈ 22.4 µM)
CC(=O)O[C@@H]1C[C@H]([C@H](C)[C@@H]2CC=C(C)C(=O)O2)[C@@]2(C)C[C@H](O)C3=C(CC[C@H]4C(C)(C)OC(=O)C=C[C@]45O[C@@H]35)[C@]12C | > 90 | > 18 | > 50
CC(=O)[C@H]1C[C@@H](O)[C@@]2(C)C3=C(C=C4C=CC(=O)OC(C)(C)[C@@H]4CC3)CC[C@]12C | > 130 | > 26 | > 50
CC(=O)O[C@@H]1C[C@H]([C@H](C)[C@@H]2CC=C(C)C(=O)O2)[C@@]2(C)C[C@H](O)C3=C(CC[C@@H]4C(=C3)C=CC(=O)OC4(C)C)[C@]12C | 34 | > 19 | > 50
CC(=O)O[C@@H]1C[C@H]([C@H](C)[C@@H]2CC=C(C)C(=O)O2)[C@@]2(C)CCC3=C(CC[C@]4(C(C)(C)O)OC(=O)C=CC4=C3)[C@]12C | 33 | > 19 | > 50
CC1=CC[C@]2(OC1=O)O[C@H]1O[C@H]3C[C@@]14[C@H](CC[C@@]4(C)C1=C3C=C3C=CC(=O)OC(C)(C)[C@@H]3CC1)[C@@H]2C | > 102 | > 20 | > 50
CC1=CC[C@@]2(OC1=O)O[C@H]1O[C@H]3C[C@@]14[C@H](CC[C@@]4(C)C1=C3C=C3C=CC(=O)OC(C)(C)[C@@H]3CC1)[C@@H]2C | > 102 | > 20 | > 50
CC1=CC[C@@H]([C@@H](C)[C@H]2CC[C@@]3(C)C4=C(CC[C@]23C)[C@@]2(CO)CC[C@H](O)C(C)(C)[C@@H]2CC4)OC1=O | > 106 | > 21 | > 50
CC(=O)O[C@@H]1C[C@H]([C@H](C)[C@@H]2CC=C(C)C(=O)O2)[C@@]2(C)CCC3=C(CC[C@@H]4C(=C3)C=CC(=O)OC4(C)C)[C@]12C | 11 | 18 | > 50
CC(=O)OC[C@@]1(CCC(=O)O)C2=CC[C@]3(C)[C@@H]([C@H](C)[C@@H]4CC=C(C)C(=O)O4)CC[C@@]3(C)C2=CC[C@H]1C(C)(C)O | 88 | 5.5 | > 50
CC1=CC[C@@H]([C@@H](C)[C@H]2C[C@@H](O)[C@@]3(C)C4=C(C=C5C=CC(=O)OC(C)(C)[C@@H]5CC4)[C@@H](O)C[C@]23C)OC1=O | > 101 | > 20 | > 50
NNC(=O)c1ccncc1 [ISONIAZID] |  |  | 0.047 (≈ 0.343 µM)
COC(=O)CC[C@]1(COC(C)=O)C2=CC[C@]3(C)[C@@H]([C@H](C)[C@@H]4CC=C(C)C(=O)O4)CC[C@@]3(C)C2=CC[C@H]1C(C)(C)O | 32 | 8.1 | 50 (≈ 89.8 µM)
CC(=O)O[C@@H]1C[C@H]([C@H](C)[C@@H]2CC=C(C)C(=O)O2)[C@@]2(C)CC(=O)C3=C(CC[C@@H]4C(=C3)C=CC(=O)OC4(C)C)[C@]12C | 92 | 10 | 50 (≈ 93.2 µM)
CC(=O)OC[C@]12CCC(=O)C(C)(C)[C@@H]1CCC1=C2CC[C@]2(C)[C@@H]([C@H](C)[C@@H]3CC=C(C)C(=O)O3)CC[C@@]12C | > 98 | > 20 | > 50

SMILES | IC50 (Vero) [µM] | IC50 (Plasmodium falciparum) [µM] | MIC [1] [µg/mL]
CC(=O)O[C@@H]1C[C@H]([C@H](C)[C@@H]2CC=C(C)C(=O)O2)[C@@]2(C)CCC3=C(CC[C@@H]4C(=CCC(=O)OC4(C)C)C3)[C@]12C | 94 | 12 | > 50
CC(=O)OC[C@]12CC[C@H](O)C(C)(C)[C@@H]1CCC1=C2CC[C@]2(C)[C@@H]([C@H](C)[C@H]3OC(=O)C(C)=C[C@@H]3O)CC[C@@]12C | 34 | 6.6 | > 50
CC1=CC[C@@H]([C@@H](C)[C@H]2CC[C@@]3(C)C4=C(CC[C@]23C)[C@@]2(C)CC[C@H](O)C(C)(C)[C@@H]2CC4)OC1=O | > 110 | > 22 | > 50
Cc1c2ccncc2c(C)c2c1[nH]c1ccccc12 [ELLIPTECINE] | 3.1 |  | 
CC1=C[C@H](O)[C@@H]([C@@H](C)[C@H]2CC[C@@]3(C)C4=C(CC[C@]23C)[C@@]2(C)CC[C@H](O)C(C)(C)[C@@H]2CC4)OC1=O | 36 | > 21 | > 50
CC1=CC[C@@H]([C@@H](C)[C@H]2CC[C@@]3(C)[C@@]45CC[C@@H](C(C)(C)O4)[C@]4(CCC(=O)OC4)C5=CC[C@]23C)OC1=O | 98 | > 21 | > 50
CC(=O)O[C@]12CCC(=O)OC(C)(C)[C@@H]1CC=C1[C@]3(C)CC[C@H]([C@H](C)[C@@H]4CC=C(C)C(=O)O4)[C@@]3(C)C[C@H]3O[C@@]132 | > 92 | > 18 | > 50
CC1=CC[C@@H]([C@@H](C)[C@H]2C[C@@H](O)[C@@]3(C)C4=C(C=C5C=CC(=O)O[C@@]5(C(C)(C)O)CC4)CC[C@]23C)OC1=O | > 101 | > 20 | > 50
CC(=O)O[C@@H]1C[C@H]([C@H](C)[C@H]2OC(=O)C(C)=C[C@@H]2O)[C@@]2(C)CC(=O)C3=C(CC[C@@H]4C(=C3)C=CC(=O)OC4(C)C)[C@]12C | > 90 | > 18 | > 50
CC1=CC[C@@H]([C@@H](C)[C@H]2C[C@@H](O)[C@@]3(C)C4=C(C=C5C=CC(=O)OC(C)(C)[C@@H]5CC4)CC[C@]23C)OC1=O | 42 | 12 | 50 (≈ 104 µM)
CC(=O)O[C@]12CCC(=O)OC(C)(C)[C@@H]1CCC1=C2CC[C@]2(C)[C@@H]([C@H](C)[C@@H]3CC=C(C)C(=O)O3)CC[C@@]12C | > 95 | > 19 | > 50
CC1=C[C@H](O)[C@@H]([C@@H](C)[C@H]2C[C@@H](O)[C@@]3(C)C4=C(C=C5C=CC(=O)OC(C)(C)[C@@H]5CC4)CC[C@]23C)OC1=O | 39 | > 20 | > 50
CC1=CC[C@@H]([C@@H](C)[C@H]2CC[C@@]3(C)C4=C(CC[C@]23C)[C@@]2(C)[C@H](O)C[C@H](O)C(C)(C)[C@@H]2CC4)OC1=O | > 106 | > 21 | > 50
CC(=O)O[C@@H]1C[C@H]([C@H](C)[C@H]2OC(=O)C(C)=C[C@@H]2O)[C@@]2(C)C[C@H](O)C3=C(CC[C@@H]4C(=C3)C=CC(=O)OC4(C)C)[C@]12C | > 90 | > 18 | > 50
CC1=CC[C@@H]([C@@H](C)[C@H]2CC[C@@]3(C)C4=CC[C@H]5C(C)(C)OC[C@@]5(CCC(=O)O)C4=CC[C@]23C)OC1=O | > 104 | 5.1 | > 50
CC1=CC[C@@H]([C@@H](C)[C@H]2CC[C@@]3(C)C4=C(CC[C@]23C)C[C@@]2(O)C=CC(=O)OC(C)(C)[C@@H]2CC4)OC1=O | 45 | 19 | > 50
CC(=O)O[C@@H]1C[C@H]([C@H](C)[C@H]2OC(=O)C(C)=C[C@@H]2O)[C@@]2(C)CCC3=C(CC[C@@H]4C(=C3)C=CC(=O)OC4(C)C)[C@]12C | 22 | 7 | 50 (≈ 92.8 µM)
CC(=O)O[C@]12CCC(=O)OC(C)(C)[C@@H]1CCC1=C2CC[C@]2(C)[C@@H]([C@H](C)[C@H]3OC(=O)C(C)=C[C@@H]3O)CC[C@@]12C | > 92 | > 18 | > 50
CC(=O)OC(C)(C)[C@@H]1CC=C2C(=CC[C@]3(C)[C@@H]([C@H](C)[C@H]4OC(=O)C(C)=C[C@@H]4O)CC[C@@]23C)[C@@]12CCC(=O)OC2 | > 92 | > 18 | > 50
COC(=O)CC[C@]1(COC(C)=O)C2=CC[C@]3(C)[C@@H]([C@H](C)[C@H]4OC(=O)C(C)=C[C@@H]4O)CC[C@@]3(C)C2=CC[C@H]1C(C)(C)O | 32 | 6.3 | > 50
